The source made the active and inactive calls.
Experiments:
Staphylococcus aureus [1] = assay: Antibacterial activity against methicillin resistant Staphylococcus aureus 385 assessed as inhibition of bacterial growth incubated for 18 to 20 hrs by CLSI protocol based broth microdilution method; type: functional; conditions: time 18-20 hrs
Summary of the method: (§1)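 Broth microdilution against staphylococcal clinical isolates. Each strain was prepared as a 0.5 McFarland suspension and diluted in cation-adjusted Mueller Hinton broth to ~5 × 10^5 CFU mL−1. Serial dilutions of test agents in DMSO stock were incubated with the bacteria, and the MIC was recorded.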

Streptococcus pneumoniae [2] = assay: Antibacterial activity against Streptococcus pneumoniae 51916 assessed as inhibition of bacterial growth incubated for 18 to 20 hrs by CLSI protocol based broth microdilution method; type: functional; conditions: time 18-20 hrs
Summary of the method: (§2)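 Streptococci were diluted from a 0.5 McFarland suspension in cation-adjusted Mueller Hinton broth with 5% lysed horse blood. They were incubated with serial dilutions of test agent in broth microdilution, and the MIC was recorded.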

Staphylococcus aureus [3] = assay: Antibacterial activity against vancomycin resistant Staphylococcus aureus 12 assessed as inhibition of bacterial growth at 0.5 ug/ml incubated for 18 to 20 hrs by CLSI protocol based broth microdilution method; type: functional, organism-based; conditions: dose 0.5 µg/ml, time 18-20 hrs
Staphylococcus aureus [4] = assay: Antibacterial activity against methicillin resistant Staphylococcus aureus 384 assessed as inhibition of bacterial growth incubated for 18 to 20 hrs by CLSI protocol based broth microdilution method; type: functional; conditions: time 18-20 hrs; summary of the method: as §1
Staphylococcus aureus [5] = assay: Antibacterial activity against methicillin resistant Staphylococcus aureus 119 assessed as inhibition of bacterial growth incubated for 18 to 20 hrs by CLSI protocol based broth microdilution method; type: functional; conditions: time 18-20 hrs; summary of the method: as §1
Staphylococcus aureus [6] = assay: Antibacterial activity against vancomycin resistant Staphylococcus aureus 9 assessed as inhibition of bacterial growth incubated for 18 to 20 hrs by CLSI protocol based broth microdilution method; type: functional; conditions: time 18-20 hrs; summary of the method: as §1
Streptococcus mutans = assay: Antibacterial activity against Streptococcus mutans 25175 assessed as inhibition of bacterial growth incubated for 18 to 20 hrs by CLSI protocol based broth microdilution method; type: functional; conditions: time 18-20 hrs; summary of the method: as §2
Staphylococcus aureus [7] = assay: Antibacterial activity against methicillin sensitive Staphylococcus aureus 107 assessed as inhibition of bacterial growth at 0.5 ug/ml incubated for 18 to 20 hrs by CLSI protocol based broth microdilution method; type: functional, organism-based; conditions: dose 0.5 µg/ml, time 18-20 hrs
Summary of the method: (§3)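 Staphylococcal and E. coli strains were diluted from a 0.5 McFarland suspension in cation-adjusted Mueller Hinton broth to ~5 × 10^5 CFU mL−1. They were incubated with serial dilutions of test agent in broth microdilution, and the MIC was recorded.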

Staphylococcus aureus [8] = assay: Antibacterial activity against methicillin sensitive Staphylococcus aureus 6538 assessed as inhibition of bacterial growth incubated for 18 to 20 hrs by CLSI protocol based broth microdilution method; type: functional; conditions: time 18-20 hrs; summary of the method: as §1
Streptococcus pneumoniae [9] = assay: Antibacterial activity against Streptococcus pneumoniae 700677 assessed as inhibition of bacterial growth incubated for 18 to 20 hrs by CLSI protocol based broth microdilution method; type: functional; conditions: time 18-20 hrs; summary of the method: as §2
Staphylococcus aureus [10] = assay: Antibacterial activity against vancomycin resistant Staphylococcus aureus 12 assessed as inhibition of bacterial growth incubated for 18 to 20 hrs by CLSI protocol based broth microdilution method; type: functional; conditions: time 18-20 hrs; summary of the method: as §1
Vero = assay: Cytotoxicity against African green monkey Vero cells assessed as reduction in cell viability at 64 ug/ml incubated for 24 hrs by MTS assay; type: toxicity, cell-based; conditions: chlorocebus sabaeus, dose 64 µg/ml
Summary of the method: (§4)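 Vero or HaCaT cells were exposed to 32, 64 and 128 μg mL−1 compound in triplicate for 24 h at 37 °C, 5% CO2, with a DMSO control. MTS was then added for 4 h and OD490 read. Analysis used two-way ANOVA with Dunnett's post hoc test (p < 0.05).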

Staphylococcus aureus [11] = assay: Antibacterial activity against methicillin resistant Staphylococcus aureus 384 assessed as inhibition of bacterial growth at 0.5 ug/ml incubated for 18 to 20 hrs by CLSI protocol based broth microdilution method; type: functional, organism-based; conditions: dose 0.5 µg/ml, time 18-20 hrs
Enterococcus faecium = assay: Antibacterial activity against Enterococcus faecium 700221 assessed as inhibition of bacterial growth incubated for 18 to 20 hrs by CLSI protocol based broth microdilution method; type: functional; conditions: time 18-20 hrs
Summary of the method: (§5)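 Enterococci and L. monocytogenes were diluted from a 0.5 McFarland suspension in TSB. They were incubated with serial dilutions of test agent in broth microdilution, and the MIC was recorded.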

Streptococcus pyogenes [12] = assay: Antibacterial activity against Streptococcus pyogenes MGAS 1882 assessed as inhibition of bacterial growth incubated for 18 to 20 hrs by CLSI protocol based broth microdilution method; type: functional; conditions: time 18-20 hrs; summary of the method: as §2
Staphylococcus aureus [13] = assay: Antibacterial activity against methicillin resistant Staphylococcus aureus 123 assessed as inhibition of bacterial growth incubated for 18 to 20 hrs by CLSI protocol based broth microdilution method; type: functional; conditions: time 18-20 hrs; summary of the method: as §1
Staphylococcus aureus [14] = assay: Antibacterial activity against methicillin resistant Staphylococcus aureus 386 assessed as inhibition of bacterial growth at 0.5 ug/ml incubated for 18 to 20 hrs by CLSI protocol based broth microdilution method; type: functional, organism-based; conditions: dose 0.5 µg/ml, time 18-20 hrs
Enterococcus faecalis = assay: Antibacterial activity against Enterococcus faecalis 51299 assessed as inhibition of bacterial growth incubated for 18 to 20 hrs by CLSI protocol based broth microdilution method; type: functional; conditions: time 18-20 hrs; summary of the method: as §5
Staphylococcus aureus [15] = assay: Antibacterial activity against methicillin sensitive Staphylococcus aureus 107 assessed as inhibition of bacterial growth incubated for 18 to 20 hrs by CLSI protocol based broth microdilution method; type: functional; conditions: time 18-20 hrs; summary of the method: as §1
Staphylococcus aureus [16] = assay: Antibacterial activity against methicillin resistant Staphylococcus aureus 119 assessed as inhibition of bacterial growth at 0.5 ug/ml incubated for 18 to 20 hrs by CLSI protocol based broth microdilution method; type: functional, organism-based; conditions: dose 0.5 µg/ml, time 18-20 hrs
Staphylococcus aureus [17] = assay: Antibacterial activity against methicillin resistant Staphylococcus aureus NRS384 USA300 assessed as inhibition of bacterial growth incubated for 18 to 20 hrs by CLSI protocol based broth microdilution method; type: functional; conditions: time 18-20 hrs, read-out: MIC; summary of the method: as §1
Streptococcus pyogenes [18] = assay: Antibacterial activity against Streptococcus pyogenes MGAS 9882 assessed as inhibition of bacterial growth incubated for 18 to 20 hrs by CLSI protocol based broth microdilution method; type: functional; conditions: time 18-20 hrs; summary of the method: as §2
Staphylococcus aureus [19] = assay: Antibacterial activity against vancomycin resistant Staphylococcus aureus 10 assessed as inhibition of bacterial growth at 0.5 ug/ml incubated for 18 to 20 hrs by CLSI protocol based broth microdilution method; type: functional, organism-based; conditions: dose 0.5 µg/ml, time 18-20 hrs
Staphylococcus aureus [20] = assay: Antibacterial activity against vancomycin resistant Staphylococcus aureus 9 assessed as inhibition of bacterial growth at 0.5 ug/ml incubated for 18 to 20 hrs by CLSI protocol based broth microdilution method; type: functional, organism-based; conditions: dose 0.5 µg/ml, time 18-20 hrs
Staphylococcus aureus [21] = assay: Antibacterial activity against methicillin resistant Staphylococcus aureus 386 assessed as inhibition of bacterial growth incubated for 18 to 20 hrs by CLSI protocol based broth microdilution method; type: functional; conditions: time 18-20 hrs; summary of the method: as §1
Staphylococcus aureus [22] = assay: Antibacterial activity against methicillin resistant Staphylococcus aureus 385 assessed as inhibition of bacterial growth at 0.5 ug/ml incubated for 18 to 20 hrs by CLSI protocol based broth microdilution method; type: functional, organism-based; conditions: dose 0.5 µg/ml, time 18-20 hrs
Staphylococcus aureus [23] = assay: Antibacterial activity against methicillin resistant Staphylococcus aureus 123 assessed as inhibition of bacterial growth at 0.5 ug/ml incubated for 18 to 20 hrs by CLSI protocol based broth microdilution method; type: functional, organism-based; conditions: dose 0.5 µg/ml, time 18-20 hrs
Listeria monocytogenes = assay: Antibacterial activity against Listeria monocytogenes 19111 assessed as inhibition of bacterial growth incubated for 18 to 20 hrs by CLSI protocol based broth microdilution method; type: functional; conditions: time 18-20 hrs; summary of the method: as §5
Staphylococcus aureus [24] = assay: Antibacterial activity against vancomycin resistant Staphylococcus aureus 10 assessed as inhibition of bacterial growth incubated for 18 to 20 hrs by CLSI protocol based broth microdilution method; type: functional; conditions: time 18-20 hrs; summary of the method: as §1
Staphylococcus aureus [25] = assay: Antibacterial activity against methicillin sensitive Staphylococcus aureus 6538 assessed as inhibition of bacterial growth at 0.5 ug/ml incubated for 18 to 20 hrs by CLSI protocol based broth microdilution method; type: functional, organism-based; conditions: dose 0.5 µg/ml, time 18-20 hrs; summary of the method: as §3
[26] = system: Staphylococcus epidermidis; assay: Antibacterial activity against Staphylococcus epidermidis 101 assessed as inhibition of bacterial growth incubated for 18 to 20 hrs by CLSI protocol based broth microdilution method; type: functional; conditions: time 18-20 hrs; summary of the method: as §3
Staphylococcus aureus [27] = assay: Antibacterial activity against methicillin resistant Staphylococcus aureus NRS384 USA300 infected in Balb/c mouse model of skin infection assessed as healing administered topically twice daily for three consecutive days from day 4 to 6 and measured 24 hrs post last dose; type: functional, organism-based; conditions: route top, time 4.0 day
Summary of the method: (§6)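 Mice were anesthetized with 2,2,2-tribromoethanol and injected subcutaneously with 100 μL containing 2 × 10^9 CFU MRSA USA300 in 0.5% HPMC in saline. Topical treatment used a petroleum jelly vehicle, with a fusidic acid positive control. Lesions were photographed 24 h after the last dose. A ~1.5 cm2 skin patch (homogenized in 1 mL saline) and the spleen (in 0.5 mL) were serially diluted and plated on MSA at 37 °C overnight for CFU.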

Staphylococcus aureus [28] = assay: Antibacterial activity against methicillin resistant Staphylococcus aureus NRS384 USA300 infected in Balb/c mouse model of skin infection assessed as reduction in inflammation administered topically twice daily for three consecutive days from day 4 to 6 and measured 24 hrs post last dose; type: functional, organism-based; conditions: route top, time 4.0 day; summary of the method: as §6
Staphylococcus aureus [29] = assay: Antibacterial activity against methicillin resistant Staphylococcus aureus NRS384 USA300 infected in Balb/c mouse model of skin infection assessed as reduction in bacterial burden in skin lesions administered topically twice daily for three consecutive days from day 4 to 6 and measured 24 hrs post last dose; type: functional; conditions: route top; time 4 day; summary of the method: as §6
[30] = Cytotoxicity against human HaCaT cells assessed as tolerance by measuring cell viability upto 128 ug/ml incubated for 24 hrs by MTS assay relative to control; type: toxicity, cell-based; conditions: up to 128 µg/mL, read-out: Activity; summary of the method: as §4

CCCCC#Cc1ccc(NC(=O)Nc2ccc(/C(C)=N/NC(=N)N)cc2)cc1
Non-Toxic: Activity (Vero)
0.5 µg/mL: MIC (Staphylococcus aureus [1]) | MIC (Streptococcus pneumoniae [2]) | MIC (Staphylococcus aureus [4]) | MIC (Staphylococcus aureus [5]) | MIC (Staphylococcus aureus [6]) | MIC (Streptococcus mutans) | MIC (Staphylococcus aureus [8]) | MIC (Streptococcus pneumoniae [9]) | MIC (Staphylococcus aureus [10]) | MIC (Enterococcus faecium) | MIC (Streptococcus pyogenes [12]) | MIC (Staphylococcus aureus [13]) | MIC (Enterococcus faecalis) | MIC (Staphylococcus aureus [15]) | MIC (Staphylococcus aureus [17]) | MIC (Streptococcus pyogenes [18]) | MIC (Staphylococcus aureus [21]) | MIC (Listeria monocytogenes) | MIC (Staphylococcus aureus [24]) | MIC [26]
active: Activity (Staphylococcus aureus [3]) | Activity (Staphylococcus aureus [7]) | Activity (Staphylococcus aureus [11]) | Activity (Staphylococcus aureus [14]) | Activity (Staphylococcus aureus [16]) | Activity (Staphylococcus aureus [19]) | Activity (Staphylococcus aureus [20]) | Activity (Staphylococcus aureus [22]) | Activity (Staphylococcus aureus [23]) | Activity (Staphylococcus aureus [25])

CC(=O)O[C@H]1C[C@@]2(C)[C@@H](C[C@@H](O)[C@H]3[C@@]4(C)CC[C@@H](O)[C@@H](C)[C@@H]4CC[C@@]32C)/C1=C(\CCC=C(C)C)C(=O)O [FUSIDIC ACID]
1.5 log10CFU/ml: Activity (Staphylococcus aureus [29])
active: Activity (Staphylococcus aureus [27]) | Activity (Staphylococcus aureus [28])

C/C(=N\NC(=N)N)c1ccc(NC(=O)Nc2ccc(C#CC(C)(C)O)cc2)cc1
100%: viability at 24 h [30]
active: Activity (Staphylococcus aureus [3]) | Activity (Staphylococcus aureus [7]) | Activity (Staphylococcus aureus [11]) | Activity (Staphylococcus aureus [14]) | Activity (Staphylococcus aureus [16]) | Activity (Staphylococcus aureus [19]) | Activity (Staphylococcus aureus [20]) | Activity (Staphylococcus aureus [22]) | Activity (Staphylococcus aureus [23]) | Activity (Staphylococcus aureus [25])
Non-Toxic: Activity (Vero)

From ChEMBL document CHEMBL5230171, “Expanding the structure-activity relationships of alkynyl diphenylurea scaffold as promising antibacterial agents” (RSC Med Chem, 2023)
